NR1D1 modulator: modulators of Rev-erb alpha DNA binding, primary screen, biochemical, FITC-DNA, fluorescence polarization, uHTS | hit rate 0.79% among 370,000 | Rev-erbα–FITC-DNA binding, 90 min | Nuclear receptor subfamily 1 group D member 1 (Homo sapiens), P20393 | activity, % at 10 µM;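 active means activity above about 14%, limit read from the data; passing the limit was not always enough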;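 further: 0% = DMSO wells with 35 nM protein and 100% = DMSO wells with 750 nM protein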
Target sequence (P20393 whole entry, looked up): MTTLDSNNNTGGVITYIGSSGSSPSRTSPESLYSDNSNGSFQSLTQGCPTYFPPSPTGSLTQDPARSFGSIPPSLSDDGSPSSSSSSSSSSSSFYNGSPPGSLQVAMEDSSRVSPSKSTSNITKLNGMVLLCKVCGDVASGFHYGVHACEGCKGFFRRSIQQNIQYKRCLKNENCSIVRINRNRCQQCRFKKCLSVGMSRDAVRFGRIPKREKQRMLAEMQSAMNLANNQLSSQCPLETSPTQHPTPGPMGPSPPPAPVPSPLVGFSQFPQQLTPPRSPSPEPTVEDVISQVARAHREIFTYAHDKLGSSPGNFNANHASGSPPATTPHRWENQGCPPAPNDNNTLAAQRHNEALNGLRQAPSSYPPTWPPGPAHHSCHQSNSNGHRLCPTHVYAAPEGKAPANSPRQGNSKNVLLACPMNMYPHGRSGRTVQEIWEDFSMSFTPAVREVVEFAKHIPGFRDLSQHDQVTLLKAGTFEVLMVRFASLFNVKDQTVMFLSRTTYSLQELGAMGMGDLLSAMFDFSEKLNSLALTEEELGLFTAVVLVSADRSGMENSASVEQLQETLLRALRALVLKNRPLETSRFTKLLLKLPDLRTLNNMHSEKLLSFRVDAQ
PG9 binder: binders of HIV-1 gp120 antibody PG9, primary screen, biochemical, TR-FRET; HIV-1 gp120 / PG9 antibody interaction; TR-FRET gp120-PG9 antibody binding; inhibition, % at 6.7 µM; hit rate 0.43% among 360,000; AID 624416, 2012; in the data active means inhibition above about 8.5%
NR2E3 ag-1: NR2E3 agonists in two-hybrid cells, primary screen, cell-based, luminescence, CHO-S, Gal4-NCOR/VP16-NR2E3; luciferase; inhibition of corepressor binding, % at 3.98 µM; hit rate 0.35% among 360,000;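 active means inhibition above the mean of all tested compounds plus 3 SD, cut at about 70% in these data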;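 further: 0% = DMSO with NR2E3 transfected cells and 100% = cells lacking NR2E3 construct; higher means lower luciferase signal from less NR2E3 corepressor binding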
NR2E3 ag-2: inhibitors of NR2E3-RetCOR corepressor binding, primary screen, NR2E3 agonist project, biochemical, TR-FRET, GST-NR2E3, biotin-RetCOR; Photoreceptor-specific nuclear receptor (Homo sapiens), Q9Y5X4; hit rate 0.12% among 320,000; inhibition of corepressor binding, % at 4.78 µM; 1536-well;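 active means percent inhibition above the cutoff of mean plus 3 SD of all tested compounds, set per screening campaign, cut at about 20% in these data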;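 further: 0% = DMSO wells and 100% = biotin wells as full block of FRET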
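Material: NR2E3–RetCOR corepressor complex | Quantity: 1.35 nM GST-tagged NR2E3 final | Schedule: 5 h at 4 °C | Replication: Singlicate compound wells | Reagent: RetCOR corepressor, biotinylated, 7 nM | Controls: Biotin wells as high control, 0.6% DMSO wells as low control | Signal: TR-FRET, Eu(K)-anti-GST donor, streptavidin-D2 acceptor, ex 340, em 617/671 nm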
VLA-4 inh: inhibition in human VLA-4 binding assay, primary screen, VLA-4 allosteric modulator project, MLPCN library, flow cytometry, VLA-4 expressing cells. Integrin alpha-4 (Homo sapiens), P13612. AID 2557, 2010. ligand binding flow cytometry. hit rate 0.2% among 330,000. inhibition, % (about 7 µM as worked out from the volumes in the protocol); in the data active means inhibition above about 50%
NR2E3 ag confirm: NR2E3 agonist confirmation in cells, cell-based, luminescence, CHO-S two-hybrid; shares compounds with NR2E3 ag-1; hit rate 51% among 2,300; CHO-S mammalian two-hybrid NR2E3-NCOR, luciferase luminescence; inhibition, % at 3.98 µM;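 active means average inhibition above a cutoff equal to the mean inhibition of all tested compounds plus one SD, cut at about 70% in these data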;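 further: 0% = DMSO in NR2E3 cells and 100% = DMSO in cells lacking NR2E3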
VP16 counter: GAL4-VP16 reporter modulators, confirmation, counter-screen for NR2E3 agonist project, cell-based, luminescence, CHO-S, high throughput; shares compounds with NR2E3 ag-1; hit rate 29% among 2,300; AID 624379, 2012; CHO-S GAL4-VP16 luciferase reporter; inhibition, % at 3.98 µM;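 active means mean inhibition above a cutoff equal to the average over all tested compounds plus one standard deviation, cut at about 70% in these data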;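 further: luciferase from a UAS reporter driven by GAL4-VP16 transactivation; 0% = DMSO with VP16-transfected cells and 100% = DMSO with cells lacking VP16; higher means less reporter light so more repression of VP16 activity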
Active calls of the source: *; . = no result given. Only some compounds are listed: those with a hit (about 1.6% of all), similar ones and a draw of the others.

SMILES | NR1D1 modulator | PG9 binder | NR2E3 ag-1 | NR2E3 ag-2 | VLA-4 inh | NR2E3 ag confirm | VP16 counter
COC(=O)[C@]12C[C@H](CC(=O)N3CCN(C(=O)c4ccco4)CC3)C(=O)N(Cc3ccc4c(c3)OCO4)C1=C[C@H](C(C)(C)C)O[C@@H]2C | -1 | -2 | . | . | . | . | .
COC(=O)N1C2CCCCC2=NN(c2ccccc2)N1C(=O)OC (centres undefined) | -4 | -1 | 71* | . | . | 6 | 18
N=C1SCC(=O)N1c1ncc(Cc2cccc(Cl)c2)s1 | 2 | 0 | 100* | . | . | 97* | 42
CC1CCCC=CC2CC(OC(=O)CN(C)C)CC2C(O)C=CC(=O)O1 (centres undefined) | 6 | 0 | 68 | . | . | 98* | 67
COc1ccc(-c2csc(NC(=O)c3ccccc3NS(=O)(=O)c3ccc(F)c(F)c3)n2)cc1 | 3 | -1 | 98* | 2 | 14 | 101* | 91*
O=C(NC(NNc1ccc([N+](=O)[O-])cc1)(C(F)(F)F)C(F)(F)F)c1ccc(Cl)cc1 | -3 | 2 | 48 | 4 | 22 | 80* | 85*
N#CC(c1ccc(Cl)cc1)c1cccc(Cl)n1 (centres undefined) | 4 | 2 | -44 | 2 | 12 | . | .
COc1ccc(C(=O)Nc2sc3c(c2C#N)CCN(C(C)=O)C3)cc1 | -1 | -1 | -15 | 1 | -9 | . | .
CC(C)c1ccc(-c2csc(NC(=O)c3cccs3)c2C(=O)O)cc1 | -9 | 0 | 49 | 0 | 2 | 94* | 16
Cc1cccc(NC(=O)CSc2nc3ccccc3c(=O)n2C)c1C | 4 | 2 | 81* | . | . | 91* | 80*
O=C(Nc1cccc(C(=O)N2CCOCC2)c1)C1CCCCC1 | -4 | 0 | 11 | . | . | . | .
COc1ccccc1NC(=O)N(C)C[C@H]1OCc2cnnn2CCCC(=O)N([C@H](C)CO)C[C@H]1C | -8 | -1 | -4 | . | . | . | .
Cc1ccc(Nc2ncnc(N)n2)cc1C | -4 | 0 | 28 | 3 | 5 | . | .
CC(=O)c1c(C)[nH]c(C(=O)C(C)Sc2nnc(NC3CC3)s2)c1C (centres undefined) | -1 | 2 | 51 | 4 | -4 | 44 | 47
COc1ccc(CN(CCN2CCOCC2)C(=O)c2ccc(F)cc2F)cc1OC | 4 | . | . | . | . | . | .
CCCC(=O)N1CCN(c2ccc(NC(=O)c3cc4ccccc4o3)cc2Cl)CC1 | 4 | 1 | 51 | 2 | -9 | 40 | 26
COc1ccc2cc(OCC(=O)NNC(=O)Nc3ccc(OC)c(OC)c3)ccc2c1 | 1 | -2 | -6 | -1 | 14 | . | .
CCOC(=O)[C@]12CCCCC/C=C\1N(CCc1ccc(Cl)cc1)C(=O)[C@H]2CC(=O)N1CCCC1 | -5 | . | . | . | . | . | .
Cc1csc2c(N3CCN(C(=O)Nc4ccc(Cl)c(Cl)c4)CC3)ncnc12 | -2 | 1 | 81* | 3 | 1 | 97* | 84*
O=C(Nc1ccc(F)cc1)OCc1cn(Cc2cc(F)ccc2F)nn1 | 1 | . | . | . | . | . | .
N#Cc1c(-c2ccccc2)cc(-c2cccs2)nc1SCC(=O)O | 3 | 1 | 44 | -2 | -2 | . | .
CC(=O)N1c2ccc(S(=O)(=O)N3CCC(C(=O)Nc4cccc(Cl)c4)CC3)cc2CC1C (centres undefined) | 5 | -1 | 78* | 2 | 4 | 74* | 52
COC(=O)c1cc(CSc2nnc(NC3CCCCC3)s2)oc1C | -5 | -1 | 58 | 1 | -12 | 60 | 58
Cc1cc2nc3s/c(=C/c4ccc(-c5ccccc5C(=O)O)o4)c(=O)n3c2cc1C | -2 | -1 | -19 | -3 | -52 | . | .
Cc1nn(C)c(C)c1CN(Cc1nc(CCC(C)C)no1)C(C)C | -2 | 0 | 86* | 1 | 6 | 99* | 87*
N#Cc1cc2cc3ccccc3nc2n2c(=O)c3ccccc3nc12 | -19 | -3 | -1 | -5 | -14 | . | .
COc1ccccc1NS(=O)(=O)c1ccc2oc(SC(C)C(=O)N3CCNC3=O)nc2c1 (centres undefined) | -1 | 1 | 56 | 2 | 6 | 6 | 22
